Screening data deposited in PubChem BioAssay by Broad Institute.
esBAF inh – SWI/SNF esBAF complex inhibition; mouse ES cells, Bmi1-luciferase knock-in reporter, 24 h; 100% = twice the neutral-well signal; reporter increase, % at 12.5 µM; actives 2% (n = 350,000); AID 602393; in the data active means activation above about 40%; inconclusive means no clear call, values can overlap the other calls;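 further: 0% = median of the plate's neutral control wells and 100% = double that signal; a rise in the Bmi1 reporter signal indicates esBAF inhibition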
Wnt bcat act – activators of Wnt/beta-catenin signaling; Wnt/beta-catenin reporter cell assay, activator, plate reader; activation, % at 9.35 µM; actives 1.2% (n = 300,000); in the data active means activation above about 30%, passing the limit was not always enough; inconclusive means no clear call, values can overlap the other calls;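 further: 0% = neutral control wells and 100% = positive control wells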
Cneo AK release – Cryptococcus neoformans lysis via adenylate kinase release; C. neoformans lysis, adenylate kinase release luminescence, 4 h; normalised: neutral wells 0, clomiphene wells 100; lysis activity, % at 15 µM; actives 0.2% (n = 360,000); AID 651654;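 active means mean lysis activity across replicates of at least 80%, whatever share of replicates individually reach that level; inactive means mean lysis activity below 80%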
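Signal: Adenylate kinase release luminescence | Assay system: Log-phase Cryptococcus neoformans yeast cells | Input: Cells at 5 × 10^6 per mL | Buffer or medium: Fresh YPD growth medium | Compound: Single dose | Schedule: Static 4 h at 37 °C with compound, 1 h detection | Controls: Clomiphene | Read-out: Luminescence rise reflecting yeast cell lysis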
MITF act – increases MITF-driven TRPM1 promoter luciferase signal | SK-MEL-5 TRPM1-promoter luciferase, 24 h; % of positive control, neutral wells = 0 | activation, % at 12.5 µM | actives 0.75% (n = 300,000) | AID 588334;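 active means mean activation of at least 80% with every replicate also reaching 80%; inconclusive means mean reaches 80% but some replicate falls short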;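 further: 0% = neutral control wells and 100% = parthenolide positive control wells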
ERAP1 inh – inhibitors of human ERAP1 aminopeptidase; Q9NZ08; inhibition, % at 10.7 µM; recombinant ERAP1, Leu-AMC fluorescence, 60 min; actives 0.15% (n = 340,000);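 active means mean replicate inhibition of at least 30%, or all replicates individually reaching that 30% level; inactive means mean below 30% and not every replicate reaching it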;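 further: 0% = neutral control wells and 100% = L-leucinethiol positive control wells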
Target sequence (Q9NZ08 whole entry, looked up): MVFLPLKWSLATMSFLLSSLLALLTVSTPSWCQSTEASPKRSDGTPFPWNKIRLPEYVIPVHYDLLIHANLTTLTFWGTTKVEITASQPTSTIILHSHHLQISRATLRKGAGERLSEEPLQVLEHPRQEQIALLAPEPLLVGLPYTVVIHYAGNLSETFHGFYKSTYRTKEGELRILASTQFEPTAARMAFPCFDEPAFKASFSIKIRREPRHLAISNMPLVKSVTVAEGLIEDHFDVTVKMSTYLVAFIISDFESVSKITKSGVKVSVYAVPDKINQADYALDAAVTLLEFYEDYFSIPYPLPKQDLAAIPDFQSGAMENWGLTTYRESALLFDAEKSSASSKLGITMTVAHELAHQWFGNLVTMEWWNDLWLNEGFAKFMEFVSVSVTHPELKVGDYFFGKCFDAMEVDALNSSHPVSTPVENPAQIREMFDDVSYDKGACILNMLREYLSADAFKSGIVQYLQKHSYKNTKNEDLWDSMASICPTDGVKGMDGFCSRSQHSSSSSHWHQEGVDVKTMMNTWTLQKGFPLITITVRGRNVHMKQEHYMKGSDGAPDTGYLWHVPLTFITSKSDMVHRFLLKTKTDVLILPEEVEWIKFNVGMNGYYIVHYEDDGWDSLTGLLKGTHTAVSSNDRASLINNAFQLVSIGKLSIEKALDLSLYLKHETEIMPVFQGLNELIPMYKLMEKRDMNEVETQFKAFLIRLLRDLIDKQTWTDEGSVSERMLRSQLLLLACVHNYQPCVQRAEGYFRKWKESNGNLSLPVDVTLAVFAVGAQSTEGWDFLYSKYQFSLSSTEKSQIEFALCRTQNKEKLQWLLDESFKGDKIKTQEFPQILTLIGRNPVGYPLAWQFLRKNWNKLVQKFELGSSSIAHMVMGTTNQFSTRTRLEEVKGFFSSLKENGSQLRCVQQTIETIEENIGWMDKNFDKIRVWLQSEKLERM
Env fusion inh – inhibitors of HIV Env-mediated cell fusion; HeLa-JRFL Env/CEM21 cell fusion, luciferase; inhibition, % at 12.3 µM; actives 1.1% (n = 360,000); AID 651610;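 active means mean replicate inhibition score of at least 50 and every replicate individually at or above 50; inconclusive means only one of the two criteria met; inactive means mean below 50 and not all replicates reaching 50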;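 further: 0% = plate neutral controls and 100% = maraviroc near 300 nM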
Numbers without * were called inactive; ! = not confirmed by another sample; [ ] = remark or other dose. An excerpt weighted towards active compounds, which were near 3.5% of everything screened.

COc1ccc(N2CC(NS(=O)(=O)c3cccnc3)CC2=O)cc1 (stereo unspecified) was read as esBAF inh -4, Wnt bcat act -4, MITF act -4, ERAP1 inh -2 and Env fusion inh -8.
For C[C@@H]1CN([C@H](C)CO)S(=O)(=O)c2ccc(-c3ccccc3)cc2O[C@H]1CN(C)Cc1ccccc1 the results were esBAF inh 27 and Env fusion inh 55*[16.7 µM].
For CSc1ccccc1OCc1cc(C(=O)NC2CCOC(C)(C)C2)no1 (stereo unspecified) the results were esBAF inh 0, Wnt bcat act 0, Cneo AK release 0, MITF act 12 and ERAP1 inh -1.
For CC(/C=N/N1CCN(c2ccccn2)CC1)=C\c1ccccc1 the results were Wnt bcat act 16, Cneo AK release -2, MITF act 65, ERAP1 inh 1 and Env fusion inh -16.
`O=C(Nc1ccc(Cl)cc1)N1C[C@H]2[C@@H](c3ccccc31)[C@@H](CO)N2C(=O)c1cccnc1` gave esBAF inh 16, Cneo AK release 2 and ERAP1 inh 0.
`COc1ccccc1CNC(=O)C(C)Sc1ccsc1[N+](=O)[O-]` (stereo unspecified) gave Wnt bcat act -2, MITF act 1, ERAP1 inh 5 and Env fusion inh -6.
For Cc1nc(N)nc(N)c1-c1ccc(Cl)c(Cl)c1 the results were esBAF inh -47, Wnt bcat act -4, MITF act -27, ERAP1 inh -6 and Env fusion inh -16.
For C[C@H]1CN([C@@H](C)CO)S(=O)(=O)c2ccc(C#Cc3ccccn3)cc2O[C@H]1CN(C)Cc1ccccc1 the results were esBAF inh 4, Cneo AK release 0, ERAP1 inh 1 and Env fusion inh -6[16.7 µM].
`CC(C)CCN(C(=O)c1csnn1)C(C(=O)NC1CCCCC1)c1ccc(F)cc1` (stereo unspecified) gave esBAF inh 2, Wnt bcat act -2, Cneo AK release 0, MITF act 14, ERAP1 inh 2 and Env fusion inh 59*.
`COc1ccc(NC(=O)Nc2ccc3c(c2)C(=O)N([C@H](C)CO)C[C@H](C)[C@@H](CN(C)Cc2ccc(Cl)c(Cl)c2)OCCCC[C@H](C)O3)cc1` gave esBAF inh -3, Cneo AK release 1, ERAP1 inh 3 and Env fusion inh 26[16.7 µM].
For CC(C)NC(=O)Nc1cccc2c1O[C@H](CN(C)C)[C@H](C)CN([C@@H](C)CO)C2=O the results were esBAF inh 1, Cneo AK release 92*, ERAP1 inh -2 and Env fusion inh 23[16.7 µM].
OCCN=C1CCCc2c1[nH]c1ccc(Cl)cc21 was read as esBAF inh -5, Wnt bcat act -1, MITF act -35 and Env fusion inh 67*.
COc1ccc(/C=N/NC(=O)c2cccs2)c2ccccc12 was read as esBAF inh 56*, Wnt bcat act 6, Cneo AK release -3, MITF act 70 and Env fusion inh -125.
For COc1ccc(-c2ccc(C(=O)C3CC3)cc2)cc1 the results were esBAF inh 37, Wnt bcat act 27, Cneo AK release -3, MITF act 107*, ERAP1 inh 1 and Env fusion inh -68.
Screening Oc1ccc(/C=N/Nc2cccc3cccnc23)c(O)c1 returned esBAF inh 79*, Cneo AK release -2, MITF act 44, ERAP1 inh -1 and Env fusion inh -228.
C[C@H](CO)N1C[C@H](C)[C@H](CN(C)Cc2ccc(-c3ccccc3)cc2)Oc2ccc(NC(=O)NC3CCCCC3)cc2C1=O was read as esBAF inh 0, Cneo AK release 3, ERAP1 inh -3 and Env fusion inh 6[16.7 µM].
For C[C@H]1CN([C@@H](C)CO)S(=O)(=O)c2ccc(Br)cc2O[C@H]1CN(C)S(=O)(=O)c1ccccc1F the results were esBAF inh -5, Wnt bcat act -1, Cneo AK release 104*!, ERAP1 inh -2 and Env fusion inh inconclusive.
For COc1ccc(Nc2nc3ccccc3n2C)cc1 the results were esBAF inh -7, Wnt bcat act 41*, Cneo AK release 1, MITF act 65, ERAP1 inh 0 and Env fusion inh -63.
